Measurements taken from ChEMBL document CHEMBL1275387, “Intramolecular reductive cyclization strategy to the synthesis of (-)-6-methyl-3-hydroxy-piperidine-2-carboxylic acid, (+)-6-methyl-(2-hydroxymethyl)-piperidine-3-ol and their glycosidase inhibitory activity” (Bioorg Med Chem, 2010).

How the values were obtained:
[1] = Inhibition of Geobacillus toebii BK1 alpha-galactosidase after 90 mins by spectrophotometric analysis
[2] = Competitive inhibition of yeast alpha-glucosidase after 90 mins by Lineweaver-Burke plot analysis; set-up: species or system Saccharomyces cerevisiae
Prunus dulcis [3] = test: (§1) Inhibition of almond seed alpha-mannosidase at 1 mM after 90 mins by spectrophotometric analysis
Outline: (§2)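 Each enzyme was screened with inhibitor at a single concentration of 1 mM, and percent inhibition was recorded. Reported values are the average of three sets of assays.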

[4] = as §1; set-up: species or system Prunus dulcis; outline: as §2
Prunus dulcis [5] = test: (§3) Inhibition of almond seed beta-galactosidase at 1 mM after 90 mins by spectrophotometric analysis; outline: as §2
[6] = as §3; set-up: species or system Prunus dulcis; outline: as §2
[7] = Inhibition of yeast alpha-glucosidase after 90 mins by spectrophotometric analysis; set-up: species or system Saccharomyces cerevisiae
Prunus dulcis [8] = test: (§4) Inhibition of almond seed N-Acetyl-beta-D-glucosaminidase at 1 mM after 90 mins by spectrophotometric analysis; outline: as §2
[9] = as §4; set-up: species or system Prunus dulcis; outline: as §2
Prunus dulcis [10] = test: (§5) Inhibition of almond seed beta-glucosidase at 1 mM after 90 mins by spectrophotometric analysis; outline: as §2
[11] = as §5; set-up: species or system Prunus dulcis; outline: as §2
[12] = Non-competitive inhibition of Geobacillus toebii BK1 alpha-galactosidase after 90 mins by Lineweaver-Burke plot analysis
Prunus dulcis [13] = test: (§6) Inhibition of almond seed alpha-galactosidase at 1 mM after 90 mins by spectrophotometric analysis; outline: as §2
[14] = as §6; set-up: species or system Prunus dulcis; outline: as §2
[15] = (§7) Inhibition of Geobacillus toebii BK1 alpha-galactosidase at 1 mM after 90 mins by spectrophotometric analysis; outline: as §2
Geobacillus toebii = test: as §7; outline: as §2
[16] = (§8) Inhibition of yeast alpha-glucosidase at 1 mM after 90 mins by spectrophotometric analysis; set-up: species or system Saccharomyces cerevisiae; outline: as §2
Saccharomyces cerevisiae = test: as §8; outline: as §2

For C[C@H]1CC[C@@H](O)[C@@H](C(=O)O)N1, the IC50 [1] was 180 µM, the Ki [2] was 71 µM and the inhibition (Prunus dulcis [3]) was < 50%. For the same compound, the Ki [4] was “Not Active”, the inhibition (Prunus dulcis [5]) was < 50% and the Ki [6] was “Not Active”. For the same compound, the IC50 [7] was 1150 µM, the inhibition (Prunus dulcis [8]) was < 50% and the Ki [9] was “Not Active”. For the same compound, the inhibition (Prunus dulcis [10]) was < 50%, the Ki [11] was “Not Active” and the Ki [12] was 26 µM. The inhibition (Prunus dulcis [13]) was < 50% and the Ki [14] was “Not Active”.

In the case of C[C@H]1CC[C@@H](O)[C@@H](CO)N1, the inhibition (Prunus dulcis [3]) is reported as < 50%, the Ki [4] is reported as “Not Active” and the inhibition (Prunus dulcis [5]) is reported as < 50%. The Ki [6] was “Not Active”, the inhibition (Prunus dulcis [8]) was < 50% and the Ki [9] was “Not Active”. The Ki [15] was “Not Active”, the inhibition (Geobacillus toebii) was < 50% and the inhibition (Prunus dulcis [10]) was < 50%. For the same compound, the Ki [11] was “Not Active”, the Ki [16] was “Not Active” and the inhibition (Saccharomyces cerevisiae) was < 50%. The inhibition (Prunus dulcis [13]) was < 50% and the Ki [14] was “Not Active”.
